Legend:
[1] = test system: L1210; test: Compound was tested in vitro for cytotoxicity on L1210 leukemic cells by using MTT assay.; assay type: functional, cell-based; details: Mus musculus
Procedure, shortened: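 L1210 cells were grown in RPMI 1640 with 10% fetal calf serum, 2 mM L-glutamine and 10 mM HEPES (pH 7.4). Cells were exposed for 48 h to nine serial drug dilutions in triplicate, and viability was read by MTT. IC50 is the concentration halving optical density versus untreated controls, given as mean ± SEM of at least 3 independent experiments.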

[2] = test system: MC-38; test: Compound was tested for antitumor activity against colon 38 adenocarcinoma cells at the dose of 6.25 mg/kg ip.; assay type: functional, Mus musculus
[3] = test system: P388; test: Compound was tested for antitumor activity against P388 leukemia cells at the dose of 12.5 mg/kg ip.; assay type: functional, Mus musculus
[4] = test system: P388; test: Compound was tested for antitumor activity against P388 leukemia cells at the dose of 50 mg/kg ip.; assay type: functional, Mus musculus
[5] = test system: MC-38; test: Compound was tested for antitumor activity against colon 38 adenocarcinoma cells at the dose of 12.5 mg/kg ip.; assay type: functional, Mus musculus
[6] = test system: P388; test: Compound was tested for antitumor activity against P388 leukemia cells at the dose of 12.5 mg/kg ip.; details: Mus musculus
[7] = test system: P388; test: Compound was tested for antitumor activity against P388 leukemia cells at the dose of 25 mg/kg iv.; assay type: functional, Mus musculus
[8] = test system: P388; test: Compound was tested for antitumor activity against P388 leukemia cells at the dose of 25 mg/kg ip.; assay type: functional, Mus musculus
[9] = test system: P388; test: Compound was tested for antitumor activity against P388 leukemia cells at the dose of 200 mg/kg ip.; assay type: functional, Mus musculus
[10] = test system: MC-38; test: Compound was tested for antitumor activity against colon 38 adenocarcinoma cells at the dose of 200 mg/kg ip.; assay type: functional, Mus musculus

Row | SMILES | IC50 [1] | also measured
1 | COc1cc2c(c3c1c(=O)c1ccccc1n3C)[C@@H](O)[C@@H](OC(=O)c1ccccc1)C(C)(C)O2 | 7.1 µM | Activity [2]: 18%; Activity [3]: 258%
2 | COc1cc2c(c3c1c(=O)c1ccccc1n3C)[C@@H](OC(C)=O)[C@@H](OC(=O)c1ccccc1)C(C)(C)O2 | 5 µM | Activity [4]: 201%; Activity [5]: 13%
3 | COc1cc2c(c3c1c(=O)c1ccccc1n3C)[C@@H](O)[C@@H](O)C(C)(C)O2 | 80.6 µM | 
4 | COc1cc2c(c3c1c(=O)c1ccccc1n3C)[C@@H](O)[C@@H](OC(C)=O)C(C)(C)O2 | 8.9 µM | 
5 | Cn1c2ccccc2c(=O)c2ccc3c(c21)[C@@H](O)[C@@H](O)C(C)(C)O3 | > 50 µM | 
6 | Cn1c2ccccc2c(=O)c2ccc3c(c21)[C@H]1OC(=O)O[C@H]1C(C)(C)O3 | > 50 µM | 
7 | CC(=O)O[C@@H]1c2c(ccc3c(=O)c4ccccc4n(C)c23)OC(C)(C)[C@@H]1OC(C)=O | > 50 µM | 
8 | Cn1c2ccccc2c(=O)c2ccc3c(c21)C=CC(C)(C)O3 | 29.7 µM | 
9 | COc1cc2c(c3c1c(=O)c1ccccc1n3C)[C@H]1OC(=O)O[C@H]1C(C)(C)O2 | 0.32 µM | Activity [2]: 68%; Activity [6]: 202%
10 | COc1cc2c(c3c1c(=O)c1ccccc1n3C)[C@@H](OC(C)=O)[C@@H](OC(C)=O)C(C)(C)O2 | 5.8 µM | Activity [7]: 220%; Activity [5]: 0%; Activity [8]: 289%
11 | COc1cc2c(c3c1c(=O)c1ccccc1n3C)C=CC(C)(C)O2 [ACRONINE] | 24.1 µM | Activity [9]: 125%; Activity [10]: 4%
12 | COc1cc2c(c3c1c(=O)c1ccccc1n3C)CCC(C)(C)O2 [DIHYDROACRONYCINE] | 34.3 µM | 

Reference: ChEMBL document CHEMBL1129414, “Synthesis and cytotoxic and antitumor activity of esters in the 1,2-dihydroxy-1,2-dihydroacronycine series” (J Med Chem, 1996)
